Legend:
[1] = compound: Cc1cc(C)c2cc(C3=CCCCC3)c(C)nc2c1; test: Mixed type inhibition of human 20S proteasome chymotryptic-like activity using Suc-LLVY-AMC as substrate assessed as Vmax for substrate at 6 uM by Lineweaver-Burk plot analysis (reference value: 0.1959 to 0.2691 umol/min)
Method in brief: (§1)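 Kinetics of CT-L activity of purified human 20S proteasome with Suc-LLVY-AMC substrate increased stepwise. Measured at five compound concentrations or vehicle, 37 °C. Fluorescence of released AMC gave rates.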

[2] = compound: Cc1cc(C)c2cc(C3=CCCCC3)c(C)nc2c1; test: Mixed type inhibition of human 20S proteasome chymotryptic-like activity using Suc-LLVY-AMC as substrate assessed as Vmax for substrate at 10 uM by Lineweaver-Burk plot analysis (reference value: 0.1959 to 0.2691 umol/min ); method in brief: as §1
[3] = compound: Cc1cc(C)c2cc(C3=CCCCC3)c(C)nc2c1; test: Mixed type inhibition of human 20S proteasome chymotryptic-like activity using Suc-LLVY-AMC as substrate assessed as Vmax for substrate at 9 uM by Lineweaver-Burk plot analysis (reference value: 0.1959 to 0.2691 umol/min); method in brief: as §1
[4] = compound: Cc1cc(C)c2cc(C3=CCCCC3)c(C)nc2c1; test: Mixed type inhibition of human 20S proteasome chymotryptic-like activity using Suc-LLVY-AMC as substrate assessed as Vmax for substrate at 8 uM by Lineweaver-Burk plot analysis (reference value: 0.1959 to 0.2691 umol/min); method in brief: as §1
[5] = compound: Cc1cc(C)c2cc(C3=CCCCC3)c(C)nc2c1; test: Mixed type inhibition of human 20S proteasome chymotryptic-like activity using Suc-LLVY-AMC as substrate assessed as Vmax for substrate at 7 uM by Lineweaver-Burk plot analysis (reference value: 0.1959 to 0.2691 umol/min); method in brief: as §1
[6] = compound: Cc1cc(C)c2cc(C3=CCCCC3)c(C)nc2c1; test: Mixed type inhibition of human 20S proteasome chymotryptic-like activity using Suc-LLVY-AMC as substrate assessed as Vmax for substrate at 5 uM by Lineweaver-Burk plot analysis (reference value: 0.1959 to 0.2691 umol/min); method in brief: as §1
[7] = compound: Cc1cc(C)c2cc(C3=CCCCC3)c(C)nc2c1; test: Mixed type inhibition of human 20S proteasome chymotryptic-like activity using Suc-LLVY-AMC as substrate assessed as Vmax for substrate at 4 uM by Lineweaver-Burk plot analysis (reference value: 0.1959 to 0.2691 umol/min); method in brief: as §1

B1: Proteasome Macropain subunit MB1 (Homo sapiens), P28074 (protein)
chain: MALASVLERPLPVNQRGFFGLGGRADLLDLGPGSLSDGLSLAAPGWGVPEEPGIEMLHGTTTLAFKFRHGVIVAADSRATAGAYIASQTVKKVIEINPYLLGTMAGGAADCSFWERLLARQCRIYELRNKERISVAAASKLLANMVYQYKGMGLSMGTMICGWDKRGPGLYYVDSEGNRISGATFSVGSGSVYAYGVMDRGYSYDLEVEQAYDLARRAIYQATYRDAYSGGAVNLYHVREDGWIRVSSDNVADLHEKYSGSTP
Vmax [1]: 0.0703 µmol/min
Vmax [2]: 0.0329 µmol/min
Vmax [3]: 0.0466 µmol/min
Vmax [4]: 0.0587 µmol/min
Vmax [5]: 0.0674 µmol/min
Vmax [6]: 0.0924 µmol/min
Vmax [7]: 0.0959 µmol/min

— ChEMBL document CHEMBL3804753, “Substituted quinolines as noncovalent proteasome inhibitors” (Bioorg Med Chem, 2016)
